ChEMBL document CHEMBL3046016, “Antifeedant and growth inhibitory effects of some neo-clerodane diterpenoids isolated from Clerodendron species (Verbenaceae) on Earias vitella and Spodoptera litura” (2003)

Legend:
Type in all cases: functional
[1] = test system: Spodoptera litura; experiment: Insecticidal activity against female adult Spodoptera litura in compound-treated castor leaves assessed as adult longevity time at 10 ug/cm2 (reference value: 10 +/- 0.63 days)
[2] = test system: Earias vittella; experiment: Insecticidal activity against third-instar larval stage of Earias vitella assessed as total larval duration time at 5 ug/cm3 administered through artificial diet containing Abelmoschus esculentus seed powder (reference value: 8.2 +/- 0.48 days)
[3] = test system: Spodoptera litura; experiment: Insecticidal activity against pupal stage of Spodoptera litura in compound-treated castor leaves assessed as pupal mortality at 5 ug/cm2 relative to control
[4] = test system: Earias vittella; experiment: Insecticidal activity against pupal stage of Earias vitella assessed as pupal duration time at 10 ug/cm3 administered through artificial diet containing Abelmoschus esculentus seed powder (reference value: 6.4 +/- 0.21 days)
[5] = test system: Earias vittella; experiment: Insecticidal activity against third-instar larval stage of Earias vitella assessed as larval mortality at 10 ug/cm3 administered through artificial diet containing Abelmoschus esculentus seed powder (reference value: 4%)
[6] = test system: Earias vittella; experiment: Insecticidal activity against male adult Earias vitella assessed as adult longevity time at 5 ug/cm3 administered through artificial diet containing Abelmoschus esculentus seed powder (reference value: 8.2 +/- 0.4 days)
[7] = test system: Spodoptera litura; experiment: Antifeedant activity against third-instar larval stage of Spodoptera litura in compound-treated castor leaves assessed as decrease in diet consumption at 10 ug/cm2 after 24 hr by no-choice leaf disk assay relative to acetone-treated control; parameters: scale not given: the % may be the effect or the level left
How it was run: (§1)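 Larvae were reared on castor leaves at 25 ± 2 °C. In a no-choice test, compound in acetone was painted on the abaxial side of castor leaf disks and air-dried. Five freshly molted third-instar larvae, starved 4 h, were placed per Petri dish with wet cotton. There were five replicates. After 24 h, consumed leaf area was read on a leaf area meter. %AF = 100 − (treated/control)×100.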

[8] = test system: Spodoptera litura; experiment: Insecticidal activity against pupal stage of Spodoptera litura in compound-treated castor leaves assessed as pupal weight at 5 ug/cm2 (reference value: 302.4 +/- 5.9 mg)
[9] = test system: Earias vittella; experiment: Insecticidal activity against adult Earias vitella assessed as adult deformity at 10 ug/cm3 administered through artificial diet containing Abelmoschus esculentus seed powder (reference value: 4%)
[10] = test system: Earias vittella; experiment: Antifeedant activity against third-instar larval stage of Earias vitella assessed as decrease in diet consumption at 10 ug/cm3 administered through artificial diet containing Abelmoschus esculentus seed powder after 24 hr relative to acetone-treated control; parameters: scale not given: the % may be the effect or the level left
How it was run: (§2)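 Artificial diet was modified Klein medium with bhendi (Abelmoschus esculentus) seed powder in place of alfalfa. Compound in acetone was mixed into bhendi meal 12 h before diet preparation so the solvent evaporated. One 3 g diet cube was given to five freshly molted third-instar larvae in a muslin-covered container. After 24 h the cubes were weighed. %AF = 100 − (treated/control)×100.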

[11] = test system: Earias vittella; experiment: Insecticidal activity against male adult Earias vitella assessed as adult longevity time at 10 ug/cm3 administered through artificial diet containing Abelmoschus esculentus seed powder (reference value: 8.2 +/- 0.4 days)
[12] = test system: Earias vittella; experiment: Insecticidal activity against pupal stage of Earias vitella assessed as pupal mortality at 5 ug/cm3 administered through artificial diet containing Abelmoschus esculentus seed powder (reference value: 8%)
[13] = test system: Earias vittella; experiment: Insecticidal activity against adult Earias vitella assessed as adult deformity at 5 ug/cm3 administered through artificial diet containing Abelmoschus esculentus seed powder (reference value: 4%)
[14] = test system: Spodoptera litura; experiment: Insecticidal activity against male adult Spodoptera litura in compound-treated castor leaves assessed as adult longevity time at 5 ug/cm2 (reference value: 9.4 +/- 0.48 days)
[15] = test system: Earias vittella; experiment: Insecticidal activity against third-instar larval stage of Earias vitella assessed as larval mortality at 5 ug/cm3 administered through artificial diet containing Abelmoschus esculentus seed powder (reference value: 4%)
[16] = test system: Spodoptera litura; experiment: Insecticidal activity against adult Spodoptera litura in compound-treated castor leaves assessed as adult emergence at 5 ug/cm2 relative to control
[17] = test system: Spodoptera litura; experiment: Insecticidal activity against third-instar larval stage of Spodoptera litura in compound-treated castor leaves assessed as larval mortality at 5 ug/cm2 relative to control
[18] = test system: Spodoptera litura; experiment: Insecticidal activity against third-instar larval stage of Spodoptera litura in compound-treated castor leaves assessed as total larval duration time at 10 ug/cm2 (reference value: 12.4 +/- 0.48 days)
[19] = test system: Earias vittella; experiment: Insecticidal activity against adult Earias vitella assessed as adult emergence at 10 ug/cm3 administered through artificial diet containing Abelmoschus esculentus seed powder (reference value: 88%)
[20] = test system: Spodoptera littoralis; experiment: Antifeedant activity against Spodoptera littoralis assessed as decrease in diet consumption at 200 ppm after 2 hr by leaf disk assay relative to control; parameters: scale not given: the % may be the effect or the level left
[21] = test system: Earias vittella; experiment: Insecticidal activity against adult Earias vitella assessed as adult emergence at 5 ug/cm3 administered through artificial diet containing Abelmoschus esculentus seed powder (reference value: 88%)
[22] = test system: Spodoptera litura; experiment: Insecticidal activity against third-instar larval stage of Spodoptera litura in compound-treated castor leaves assessed as larval mortality at 10 ug/cm2 relative to control
[23] = test system: Spodoptera litura; experiment: Insecticidal activity against pupal stage of Spodoptera litura in compound-treated castor leaves assessed as pupal duration time at 5 ug/cm2 (reference value: 9.2 +/- 0.74 days)
[24] = test system: Spodoptera litura; experiment: Insecticidal activity against pupal stage of Spodoptera litura in compound-treated castor leaves assessed as pupal duration time at 10 ug/cm2 (reference value: 9.2 +/- 0.74 days)
[25] = test system: Spodoptera litura; experiment: Antifeedant activity against third-instar larval stage of Spodoptera litura in compound-treated castor leaves assessed as decrease in diet consumption at 5 ug/cm2 after 24 hr by no-choice leaf disk assay relative to acetone-treated control; parameters: scale not given: the % may be the effect or the level left; how it was run: as §1
[26] = test system: Earias vittella; experiment: Insecticidal activity against pupal stage of Earias vitella assessed as pupal weight at 5 ug/cm3 administered through artificial diet containing Abelmoschus esculentus seed powder (reference value: 88.2 +/- 4.01 mg)
[27] = test system: Earias vittella; experiment: Insecticidal activity against third-instar larval stage of Earias vitella assessed as total larval duration time at 10 ug/cm3 administered through artificial diet containing Abelmoschus esculentus seed powder (reference value: 8.2 +/- 0.48 days)
[28] = test system: Spodoptera litura; experiment: Insecticidal activity against male adult Spodoptera litura in compound-treated castor leaves assessed as adult longevity time at 10 ug/cm2 (reference value: 9.4 +/- 0.48 days)
[29] = test system: Earias vittella; experiment: Insecticidal activity against pupal stage of Earias vitella assessed as pupal duration time at 5 ug/cm3 administered through artificial diet containing Abelmoschus esculentus seed powder (reference value: 6.4 +/- 0.21 days)
[30] = test system: Spodoptera litura; experiment: Insecticidal activity against female adult Spodoptera litura in compound-treated castor leaves assessed as adult longevity time at 5 ug/cm2 (reference value: 10 +/- 0.63 days)
[31] = test system: Earias vittella; experiment: Insecticidal activity against pupal stage of Earias vitella assessed as pupal mortality at 10 ug/cm3 administered through artificial diet containing Abelmoschus esculentus seed powder (reference value: 8%)
[32] = test system: Spodoptera litura; experiment: Insecticidal activity against third-instar larval stage of Spodoptera litura in compound-treated castor leaves assessed as total larval duration time at 5 ug/cm2 (reference value: 12.4 +/- 0.48 days)
[33] = test system: Spodoptera litura; experiment: Insecticidal activity against pupal stage of Spodoptera litura in compound-treated castor leaves assessed as pupal weight at 10 ug/cm2 (reference value: 302.4 +/- 5.9 mg)
[34] = test system: Spodoptera litura; experiment: Insecticidal activity against adult Spodoptera litura in compound-treated castor leaves assessed as adult deformity at 5 ug/cm2 relative to control
[35] = test system: Earias vittella; experiment: Antifeedant activity against third-instar larval stage of Earias vitella assessed as decrease in diet consumption at 5 ug/cm3 administered through artificial diet containing Abelmoschus esculentus seed powder after 24 hr relative to acetone-treated control; parameters: scale not given: the % may be the effect or the level left; how it was run: as §2
[36] = test system: Spodoptera litura; experiment: Insecticidal activity against pupal stage of Spodoptera litura in compound-treated castor leaves assessed as pupal mortality at 10 ug/cm2 relative to control
[37] = test system: Earias vittella; experiment: Insecticidal activity against female adult Earias vitella assessed as adult longevity time at 5 ug/cm3 administered through artificial diet containing Abelmoschus esculentus seed powder (reference value: 8.6 +/- 0.48 days)
[38] = test system: Spodoptera litura; experiment: Insecticidal activity against adult Spodoptera litura in compound-treated castor leaves assessed as adult deformity at 10 ug/cm2 relative to control
[39] = test system: Spodoptera litura; experiment: Insecticidal activity against adult Spodoptera litura in compound-treated castor leaves assessed as adult emergence at 10 ug/cm2 relative to control
[40] = test system: Earias vittella; experiment: Insecticidal activity against pupal stage of Earias vitella assessed as pupal weight at 10 ug/cm3 administered through artificial diet containing Abelmoschus esculentus seed powder (reference value: 88.2 +/- 4.01 mg)
[41] = test system: Earias vittella; experiment: Insecticidal activity against female adult Earias vitella assessed as adult longevity time at 10 ug/cm3 administered through artificial diet containing Abelmoschus esculentus seed powder (reference value: 8.6 +/- 0.48 days)
[42] = test system: Spodoptera littoralis; experiment: Antifeedant activity against Spodoptera littoralis assessed as decrease in diet consumption at 50 ppm after 2 hr by leaf disk assay relative to control; parameters: scale not given: the % may be the effect or the level left

CC(=O)OC[C@@]12[C@@H](OC(C)=O)C[C@@H](C)[C@](C)([C@@H]3C[C@H]4C=CO[C@H]4O3)[C@H]1CC[C@H](OC(C)=O)[C@]21CO1 [3-EPICARYOPTIN]
Time [1]: 6 days
Time [2]: 10 days
mortality at 5 µg/cm2 [3]: 26.5%
Time [4]: 10.2 days
mortality [5]: 12%
Time [6]: 5.8 days
Activity [7]: 82.6%
Activity [8]: 261.6 mg
Activity [9]: 8%
Activity [10]: 79.76%
Time [11]: 5.6 days
mortality [12]: 30%
Activity [13]: 8%
Time [14]: 7.4 days
mortality [15]: 8%
Activity [16]: 64.8%
mortality at 5 µg/cm2 [17]: 24%
Time [18]: 14.5 days
Activity [19]: 52%
Activity [20]: 100%
Activity [21]: 60.4%
mortality at 10 µg/cm2 [22]: 36%
Time [23]: 11 days
Time [24]: 11.8 days
Activity [25]: 73.4%
Activity [26]: 57.4 mg
Time [27]: 10.3 days
Time [28]: 6.4 days
Time [29]: 8.8 days
Time [30]: 7.2 days
mortality [31]: 40%
Time [32]: 14 days
Activity [33]: 250.2 mg
Activity [34]: 8.8%
Activity [35]: 73%
mortality at 10 µg/cm2 [36]: 30%
Time [37]: 6.2 days
Activity [38]: 12.8%
Activity [39]: 56.8%
Activity [40]: 53.2 mg
Time [41]: 5.8 days

CC(=O)OC[C@@]12[C@@H](OC(C)=O)C[C@@H](C)[C@](C)([C@@H]3C[C@H]4C=CO[C@H]4O3)[C@H]1CCC[C@]21CO1 [CLERODIN]
Time [1]: 7 days
Time [2]: 9.4 days
mortality at 5 µg/cm2 [3]: 27%
Time [4]: 8 days
mortality [5]: 8%
Time [6]: 6.6 days
Activity [7]: 80%
Activity [8]: 270.2 mg
Activity [9]: 8%
Activity [10]: 72.13%
Time [11]: 6.4 days
mortality [12]: 28.5%
Activity [13]: 4%
Time [14]: 8.4 days
mortality [15]: 4%
Activity [16]: 64%
mortality at 5 µg/cm2 [17]: 24.5%
Time [18]: 14.8 days
Activity [19]: 60%
Activity [21]: 68.6%
mortality at 10 µg/cm2 [22]: 35.2%
Time [23]: 10.9 days
Time [24]: 11.6 days
Activity [25]: 72%
Activity [26]: 60.4 mg
Time [27]: 9.9 days
Time [28]: 8 days
Time [29]: 7.2 days
Time [30]: 8 days
mortality [31]: 32%
Time [32]: 14.3 days
Activity [33]: 250.2 mg
Activity [34]: 8%
Activity [42]: 100%
Activity [35]: 62.87%
mortality at 10 µg/cm2 [36]: 27%
Time [37]: 6.8 days
Activity [38]: 9.6%
Activity [39]: 63.2%
Activity [40]: 58 mg
Time [41]: 6.6 days
